Test results taken from ChEMBL document CHEMBL1140994, “Ranking the selectivity of PubChem screening hits by activity-based protein profiling: MMP13 as a case study” (Bioorg Med Chem, 2009).
The source made the active and inactive calls. The rule behind the calls is not given here.

Tests used:
[1] = target: Angiotensin-converting enzyme 2 (Homo sapiens) (UniProt Q9BYF1); assay: Inhibition of human recombinant ACE2 at 200 uM by HxBPyne probe-based competitive activity based protein profiling assay in presence of 200 uM HxBpane competitor
Sequence of Angiotensin-converting enzyme 2 (Homo sapiens) (Q9BYF1 18-805 limits assumed): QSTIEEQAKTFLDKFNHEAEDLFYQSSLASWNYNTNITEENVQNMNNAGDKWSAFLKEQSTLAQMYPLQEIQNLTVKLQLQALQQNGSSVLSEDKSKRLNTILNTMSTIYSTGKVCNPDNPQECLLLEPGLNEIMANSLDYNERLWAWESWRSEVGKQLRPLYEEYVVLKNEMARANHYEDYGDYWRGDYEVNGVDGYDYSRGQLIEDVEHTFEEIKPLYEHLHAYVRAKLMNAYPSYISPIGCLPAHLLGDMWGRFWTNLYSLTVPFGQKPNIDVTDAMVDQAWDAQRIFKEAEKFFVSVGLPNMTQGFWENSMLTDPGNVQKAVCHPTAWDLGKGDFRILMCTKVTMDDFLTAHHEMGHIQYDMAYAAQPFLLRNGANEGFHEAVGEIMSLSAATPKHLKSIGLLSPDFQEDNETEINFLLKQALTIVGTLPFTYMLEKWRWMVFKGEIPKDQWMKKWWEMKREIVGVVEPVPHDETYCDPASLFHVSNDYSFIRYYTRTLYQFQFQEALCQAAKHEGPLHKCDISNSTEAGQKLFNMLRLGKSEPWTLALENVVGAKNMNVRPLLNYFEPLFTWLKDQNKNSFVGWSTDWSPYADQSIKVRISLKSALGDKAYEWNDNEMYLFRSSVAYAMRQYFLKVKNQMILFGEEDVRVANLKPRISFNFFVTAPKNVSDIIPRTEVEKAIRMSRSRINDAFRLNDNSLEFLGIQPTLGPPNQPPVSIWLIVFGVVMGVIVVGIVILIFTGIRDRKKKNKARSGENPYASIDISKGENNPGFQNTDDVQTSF
Procedure, shortened: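 Metalloprotease at 1.6 μM final in PBS, without liver proteome. HxBPyne probe cocktail 20 μM final, with inhibitor 200 μM or DMSO. Preincubated 30 min on ice, then irradiated 365 nm for 1 h on ice. Rhodamine-azide click chemistry, then SDS-PAGE and in-gel fluorescence scanning. Integrated band intensity expressed as % of DMSO control.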

[2] = target: Matrix metalloproteinase-15 (Homo sapiens) (UniProt P51511); assay: Inhibition of human recombinant MMP15 at 200 uM by HxBPyne probe-based competitive activity based protein profiling assay in presence of 5 uM HxBpane competitor
Sequence of Matrix metalloproteinase-15 (Homo sapiens) (P51511 132-669 limits assumed): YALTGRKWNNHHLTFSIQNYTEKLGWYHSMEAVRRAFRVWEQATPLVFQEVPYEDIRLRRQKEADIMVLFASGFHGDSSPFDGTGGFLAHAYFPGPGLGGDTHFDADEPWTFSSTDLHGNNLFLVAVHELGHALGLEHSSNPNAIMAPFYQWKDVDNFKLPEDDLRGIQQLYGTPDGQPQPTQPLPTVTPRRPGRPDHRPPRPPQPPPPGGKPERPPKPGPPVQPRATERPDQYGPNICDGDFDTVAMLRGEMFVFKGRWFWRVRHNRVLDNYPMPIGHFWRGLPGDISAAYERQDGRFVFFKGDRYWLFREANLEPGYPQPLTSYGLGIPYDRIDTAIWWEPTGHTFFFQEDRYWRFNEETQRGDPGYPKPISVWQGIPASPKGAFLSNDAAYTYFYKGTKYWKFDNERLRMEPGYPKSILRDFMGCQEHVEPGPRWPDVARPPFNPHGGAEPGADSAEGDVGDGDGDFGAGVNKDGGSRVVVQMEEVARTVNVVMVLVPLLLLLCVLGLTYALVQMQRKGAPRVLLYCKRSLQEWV
Procedure, shortened: (§1)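 Recombinant enzyme at 0.5 μM final in mouse liver soluble proteome (1 mg protein/mL in PBS). HxBPyne probe cocktail 0.5 μM total final, with inhibitor 200 μM or DMSO. Preincubated 30 min on ice, then UV 365 nm for 1 h on ice. Rhodamine-azide click chemistry, 1 h RT in dark. SDS-PAGE with in-gel fluorescence; band intensity given as % of DMSO control.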

Collagenase 3 = Collagenase 3 (Homo sapiens, UniProt P45452); assay: Inhibition of human recombinant MMP13 by fluorogenic substrate assay
[3] = target: Macrophage metalloelastase (Homo sapiens) (UniProt P39900); assay: Inhibition of human recombinant MMP12 at 200 uM by HxBPyne probe-based competitive activity based protein profiling assay in presence of 5 uM HxBpane competitor; procedure, shortened: as §1
Sequence of Macrophage metalloelastase (Homo sapiens) (P39900 106-470 limits assumed): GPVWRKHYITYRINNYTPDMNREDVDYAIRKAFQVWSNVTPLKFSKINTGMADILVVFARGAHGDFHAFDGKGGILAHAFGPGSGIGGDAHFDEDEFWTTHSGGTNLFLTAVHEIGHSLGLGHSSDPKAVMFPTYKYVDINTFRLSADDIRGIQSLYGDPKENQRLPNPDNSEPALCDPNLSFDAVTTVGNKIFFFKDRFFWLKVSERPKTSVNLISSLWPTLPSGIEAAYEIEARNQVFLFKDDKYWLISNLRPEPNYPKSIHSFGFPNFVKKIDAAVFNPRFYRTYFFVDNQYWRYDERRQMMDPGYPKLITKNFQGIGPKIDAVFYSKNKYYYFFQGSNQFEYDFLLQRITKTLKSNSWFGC

[4] = target: T1, Stromelysin-3 (Homo sapiens) (UniProt P24347); assay: Inhibition of human recombinant MMP11 at 200 uM by HxBPyne probe-based competitive activity based protein profiling assay in presence of 5 uM HxBpane competitor; procedure, shortened: as §1
T1 sequence (whole entry): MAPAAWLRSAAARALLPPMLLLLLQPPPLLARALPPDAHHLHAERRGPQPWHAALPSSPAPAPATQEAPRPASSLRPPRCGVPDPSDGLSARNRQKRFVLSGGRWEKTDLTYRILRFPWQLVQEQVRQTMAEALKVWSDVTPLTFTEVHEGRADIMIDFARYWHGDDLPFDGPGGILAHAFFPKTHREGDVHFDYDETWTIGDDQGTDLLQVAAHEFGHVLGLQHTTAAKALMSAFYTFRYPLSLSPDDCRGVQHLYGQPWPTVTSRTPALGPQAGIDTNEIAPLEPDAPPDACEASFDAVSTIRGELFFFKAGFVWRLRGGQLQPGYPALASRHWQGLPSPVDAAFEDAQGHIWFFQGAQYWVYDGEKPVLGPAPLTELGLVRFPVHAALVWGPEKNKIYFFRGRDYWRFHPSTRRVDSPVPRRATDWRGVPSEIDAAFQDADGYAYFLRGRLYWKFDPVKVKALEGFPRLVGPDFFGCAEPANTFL

[5] = target: Endoplasmic reticulum aminopeptidase 2 (Homo sapiens) (UniProt Q6P179); assay: Inhibition of human recombinant L-RAP at 200 uM by HxBPyne probe-based competitive activity based protein profiling assay in presence of 5 uM HxBpane competitor; procedure, shortened: as §1
Sequence of Endoplasmic reticulum aminopeptidase 2 (Homo sapiens) (Q6P179 whole entry): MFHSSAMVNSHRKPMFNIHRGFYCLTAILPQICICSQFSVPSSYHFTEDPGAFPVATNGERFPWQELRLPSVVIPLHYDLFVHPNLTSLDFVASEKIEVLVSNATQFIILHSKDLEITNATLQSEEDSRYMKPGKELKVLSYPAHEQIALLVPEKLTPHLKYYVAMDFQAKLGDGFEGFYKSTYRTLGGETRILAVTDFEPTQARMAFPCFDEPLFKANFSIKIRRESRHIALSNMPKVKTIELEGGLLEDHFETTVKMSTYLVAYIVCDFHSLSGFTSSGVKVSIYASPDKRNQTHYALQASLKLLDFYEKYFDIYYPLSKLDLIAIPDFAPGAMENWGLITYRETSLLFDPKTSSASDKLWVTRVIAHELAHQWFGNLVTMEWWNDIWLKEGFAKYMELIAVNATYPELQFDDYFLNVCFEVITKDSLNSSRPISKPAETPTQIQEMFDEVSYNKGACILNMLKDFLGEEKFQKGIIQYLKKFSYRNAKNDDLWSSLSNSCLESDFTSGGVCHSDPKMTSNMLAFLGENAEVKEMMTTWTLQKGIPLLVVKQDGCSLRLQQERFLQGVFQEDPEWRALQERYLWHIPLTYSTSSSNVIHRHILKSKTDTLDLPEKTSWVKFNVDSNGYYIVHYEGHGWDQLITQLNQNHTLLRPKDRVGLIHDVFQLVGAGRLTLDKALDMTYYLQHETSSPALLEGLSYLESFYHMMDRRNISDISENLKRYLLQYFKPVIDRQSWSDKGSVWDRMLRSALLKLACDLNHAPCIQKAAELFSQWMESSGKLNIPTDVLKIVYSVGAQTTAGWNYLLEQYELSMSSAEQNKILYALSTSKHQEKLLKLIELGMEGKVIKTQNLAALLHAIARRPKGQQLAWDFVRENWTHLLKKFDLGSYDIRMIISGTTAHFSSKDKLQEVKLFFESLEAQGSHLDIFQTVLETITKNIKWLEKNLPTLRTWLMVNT

| Structure (SMILES) | Activity [1] | Activity [2] | IC50 (Collagenase 3) [µM] | Activity [3] | Activity [4] | Activity [5] |
| --- | --- | --- | --- | --- | --- | --- |
| Oc1nc(SCc2ccc(Cl)cc2)nc2c1CCC2 | inactive | inactive | 0.92 | inactive | inactive | inactive |
| COc1ccc(CSc2nc(C)cc(O)n2)cc1 | inactive | inactive | 1.6 | inactive | inactive | inactive |
